ChEMBL document CHEMBL1143241, “Development of potent, allosteric dual Akt1 and Akt2 inhibitors with improved physical properties and cell activity” (Bioorg Med Chem Lett, 2008)
Converted amounts (≈) assume the structure as drawn.

Assays:
[1] = biological target: T1, RAC-beta serine/threonine-protein kinase (Homo sapiens, UniProt P31751); experiment: Inhibition of Akt2 by cell-based IPKA assay
[2] = biological target: T1, RAC-beta serine/threonine-protein kinase; experiment: Inhibition of Akt2
Procedure, shortened: (§1)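 In vitro enzyme inhibition assay following a previously reported protocol. Each IC50 is the average of at least three determinations.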

[3] = Inhibition of PKA; procedure, shortened: as §1
[4] = biological target: T2, RAC-alpha serine/threonine-protein kinase (Homo sapiens, UniProt P31749); experiment: Inhibition of Akt1 by cell-based IPKA assay
T2 sequence (P31749 whole entry): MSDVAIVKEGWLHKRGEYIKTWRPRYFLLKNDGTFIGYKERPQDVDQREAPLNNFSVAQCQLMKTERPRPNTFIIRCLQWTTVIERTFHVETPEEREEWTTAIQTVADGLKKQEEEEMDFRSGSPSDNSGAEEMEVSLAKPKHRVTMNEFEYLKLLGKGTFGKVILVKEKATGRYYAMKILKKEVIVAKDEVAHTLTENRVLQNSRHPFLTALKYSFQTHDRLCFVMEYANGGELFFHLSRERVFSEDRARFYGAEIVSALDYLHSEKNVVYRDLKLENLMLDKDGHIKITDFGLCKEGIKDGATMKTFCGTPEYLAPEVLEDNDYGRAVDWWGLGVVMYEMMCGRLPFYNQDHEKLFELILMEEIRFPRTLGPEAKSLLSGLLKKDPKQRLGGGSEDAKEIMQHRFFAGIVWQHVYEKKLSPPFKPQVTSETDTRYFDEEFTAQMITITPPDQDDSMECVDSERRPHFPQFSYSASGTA

[5] = Solubility at pH 7.4 in 98% saline; assay type: physicochemical
[6] = biological target: T3, RAC-gamma serine/threonine-protein kinase (Homo sapiens, UniProt Q9Y243); experiment: Inhibition of Akt3 by cell-based IPKA assay
T3 sequence (Q9Y243 whole entry): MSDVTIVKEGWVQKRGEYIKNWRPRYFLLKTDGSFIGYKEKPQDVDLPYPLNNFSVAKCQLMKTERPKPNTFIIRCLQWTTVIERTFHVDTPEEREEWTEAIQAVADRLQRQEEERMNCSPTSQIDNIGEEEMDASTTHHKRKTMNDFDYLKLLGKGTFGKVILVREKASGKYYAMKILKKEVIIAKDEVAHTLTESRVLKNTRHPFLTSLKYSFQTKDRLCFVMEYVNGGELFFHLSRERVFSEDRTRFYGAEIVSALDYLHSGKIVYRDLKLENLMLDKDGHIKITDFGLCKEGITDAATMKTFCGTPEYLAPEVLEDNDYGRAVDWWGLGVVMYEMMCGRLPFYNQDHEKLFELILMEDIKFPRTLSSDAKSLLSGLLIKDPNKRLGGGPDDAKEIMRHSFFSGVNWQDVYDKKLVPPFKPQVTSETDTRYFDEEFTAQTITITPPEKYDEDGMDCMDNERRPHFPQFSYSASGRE

[7] = biological target: T2, RAC-alpha serine/threonine-protein kinase; experiment: Inhibition of Akt1; procedure, shortened: as §1
[8] = Inhibition of PKC; procedure, shortened: as §1
[9] = biological target: T3, RAC-gamma serine/threonine-protein kinase; experiment: Inhibition of Akt3
[10] = biological target: T4, Serine/threonine-protein kinase Sgk1 (Homo sapiens, UniProt O00141); experiment: Inhibition of SGK; procedure, shortened: as §1
T4 sequence (O00141 whole entry): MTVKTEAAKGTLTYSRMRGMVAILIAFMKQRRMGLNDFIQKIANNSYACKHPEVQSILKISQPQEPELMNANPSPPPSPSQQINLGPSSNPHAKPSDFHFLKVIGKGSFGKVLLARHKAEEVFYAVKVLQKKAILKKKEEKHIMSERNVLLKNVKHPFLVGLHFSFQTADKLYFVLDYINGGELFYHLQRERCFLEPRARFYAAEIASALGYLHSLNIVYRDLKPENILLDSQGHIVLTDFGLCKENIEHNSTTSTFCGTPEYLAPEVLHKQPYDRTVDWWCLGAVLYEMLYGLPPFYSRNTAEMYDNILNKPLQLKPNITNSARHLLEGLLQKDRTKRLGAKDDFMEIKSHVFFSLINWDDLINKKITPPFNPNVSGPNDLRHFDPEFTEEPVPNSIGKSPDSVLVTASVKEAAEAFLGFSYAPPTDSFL

T1 sequence (P31751 whole entry): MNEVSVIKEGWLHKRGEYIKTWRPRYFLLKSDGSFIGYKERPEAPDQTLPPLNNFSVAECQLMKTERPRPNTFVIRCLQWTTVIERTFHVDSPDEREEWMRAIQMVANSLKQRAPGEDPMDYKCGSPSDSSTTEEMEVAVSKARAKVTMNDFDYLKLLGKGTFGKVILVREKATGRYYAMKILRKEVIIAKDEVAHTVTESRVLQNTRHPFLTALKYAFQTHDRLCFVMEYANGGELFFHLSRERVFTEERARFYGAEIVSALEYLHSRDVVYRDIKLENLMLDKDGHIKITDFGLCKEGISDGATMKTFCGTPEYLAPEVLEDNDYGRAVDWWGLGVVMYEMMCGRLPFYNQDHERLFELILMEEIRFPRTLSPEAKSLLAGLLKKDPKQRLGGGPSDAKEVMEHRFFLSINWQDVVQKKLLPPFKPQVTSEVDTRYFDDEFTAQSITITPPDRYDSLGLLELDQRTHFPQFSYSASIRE

| SMILES | IC50 [1] [nM] | IC50 [2] [nM] | IC50 [3] [nM] | IC50 [4] [nM] | solubility [5] [mg/mL] | IC50 [6] [nM] | IC50 [7] [nM] | IC50 [8] [nM] | IC50 [9] [nM] | IC50 [10] [nM] |
| --- | --- | --- | --- | --- | --- | --- | --- | --- | --- | --- |
| CCN(CC)CCNC(=O)c1ccc2nc(-c3ccccc3)c(-c3ccc(CN4CCC(n5c(=O)[nH]c6ccccc65)CC4)cc3)nc2c1 | 276 | 212 | > 50000 | 253 | 18 (≈ 27.5 mM) | > 10000 | 138 | > 50000 | 7200 | > 50000 |
| CCN(CC)CCNC(=O)c1ccc2nc(-c3ccc(CN4CCC(n5c(=O)[nH]c6ccccc65)CC4)cc3)c(-c3ccccc3)nc2c1 | 617 | 359 | > 50000 | 368 | 18 (≈ 27.5 mM) | 8000 | 458 | > 50000 | 7400 | > 50000 |
| O=c1[nH]c2ccccc2n1C1CCN(Cc2ccc(-c3nc4ccc(-c5nnn[nH]5)cc4nc3-c3ccccc3)cc2)CC1 | – | – | – | – | 18 (≈ 31.1 mM) | – | – | – | – | – |
| O=C(O)c1ccc2nc(-c3ccc(CN4CCC(n5c(=O)[nH]c6ccccc65)CC4)cc3)c(-c3ccccc3)nc2c1 | – | – | – | – | 18 (≈ 32.4 mM) | – | – | – | – | – |
| O=C(O)c1ccc2nc(-c3ccccc3)c(-c3ccc(CN4CCC(n5c(=O)[nH]c6ccccc65)CC4)cc3)nc2c1 | – | – | – | – | 18 (≈ 32.4 mM) | – | – | – | – | – |
| O=c1[nH]c2ccccc2n1C1CCN(Cc2ccc(-c3nc4cc(-c5nnn[nH]5)ccc4nc3-c3ccccc3)cc2)CC1 | – | – | – | – | 18 (≈ 31.1 mM) | – | – | – | – | – |
